Rows were chosen to be rich in hits. Some 3% of all compounds tested hit in one or more screens of this group.
Kir21 block: inhibitors of mouse Kir2.1 inward-rectifier potassium channel | B-score at 10 µM | AID 1672 | P35561 | 0.85% of 310,000 active | HEK293-Kir2.1, FluxOR thallium flux fluorescence; hits give low values;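 active = fluorescence ratio B-score at or below minus 3 SD of library scores, with starting-brightness B-score within 2 SD, cut at about -4.2 in these data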;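 note: channel flux triggered by added potassium and thallium sulfate stimulus; B-score of peak minus minimum fluorescence over baseline after thallium stimulus; more negative B-score means stronger Kir2.1 block with less thallium influx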
ANO1 block: inhibitors of mouse TMEM16A calcium-activated chloride channel; Q8BHY3; HEK293 TMEM16A/YFP iodide influx fluorescence, ionomycin; normalized B-score (activity score, 25-100; higher = stronger inhibition) at 10 µM; 1.2% of 310,000 active;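 active = ratio plate-corrected score three or more library SD toward inhibition, starting fluorescence score within five deviations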;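 note: score derived from kinetic fluorescence span divided by baseline fluorescence per well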
SR-BI HDL uptake: blocks mouse SR-BI lipid uptake from DiI-HDL; Q61009; ldlA[mSR-BI] CHO cells, DiI-HDL uptake fluorescence, 3 h; inhibition, % at 12.5 µM; 0.96% of 320,000 active; AID 488896;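 active = mean replicate inhibition of at least 70% and a set share of replicates each scoring 70 or more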;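 note: 0% = median of neutral control wells and 100% = median of positive control wells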
Target sequence (Q61009 whole entry, looked up): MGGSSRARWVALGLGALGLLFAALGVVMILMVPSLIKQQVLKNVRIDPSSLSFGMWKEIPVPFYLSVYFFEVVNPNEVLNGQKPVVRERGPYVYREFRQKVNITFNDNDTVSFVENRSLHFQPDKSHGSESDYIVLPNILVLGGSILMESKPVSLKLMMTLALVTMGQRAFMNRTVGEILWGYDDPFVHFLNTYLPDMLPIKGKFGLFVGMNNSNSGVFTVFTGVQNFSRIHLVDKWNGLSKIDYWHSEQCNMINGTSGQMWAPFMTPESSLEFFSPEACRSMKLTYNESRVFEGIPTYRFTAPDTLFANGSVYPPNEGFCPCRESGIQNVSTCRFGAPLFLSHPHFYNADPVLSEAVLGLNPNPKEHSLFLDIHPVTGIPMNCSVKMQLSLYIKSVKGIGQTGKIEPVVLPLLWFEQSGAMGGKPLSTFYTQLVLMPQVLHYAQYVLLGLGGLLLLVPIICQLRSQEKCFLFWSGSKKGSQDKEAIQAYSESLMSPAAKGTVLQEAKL
SR-BI DiI-HDL act: enhances SR-BI lipid uptake from DiI-HDL. CHO ldlA[mSR-BI] cells, DiI-HDL uptake fluorescence, 3 h; 100 = double the neutral-control signal. activation, % at 12.5 µM. 0.096% of 320,000 active. AID 504775;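 active = mean replicate activation of at least 60% and every replicate at or above 60%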;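 note: 0% = median plate neutral-control signal and 100% = twice that signal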
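Assay system: LDL receptor-deficient CHO ldlA cells overexpressing murine SR-BI / Medium: BSA-supplemented, HEPES-buffered Ham's F12, pH 7.4 / Probe or stimulus: DiI-labelled HDL at 10 µg/mL final / Timing: compound with DiI-HDL co-incubation, 3 h at 37 °C / Technique: bottom-read cell fluorescence after medium removal, ex 550/em 595 nm / Measure: HDL uptake via cellular fluorescence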
ANO1 activ: mouse TMEM16A channel activation, primary screen | 0.3% of 340,000 active | AID 623877 | B-score at 10 µM | Q8BHY3 | HEK293 TMEM16A/YFP-H148Q/I152L, iodide quench fluorescence; hits give low values;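 active = fluorescence-ratio B-score plate-corrected deviation score at least 3 library SD below zero, with starting fluorescence score within 5 deviations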;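 note: channel opened by trigger with iodide after compound preincubation; score built on the fluorescence ratio of max minus min over baseline; more negative score means more quench and so TMEM16A activation or potentiation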
FID counter: fluorescent intercalator displacement, NS3 helicase counter-screen; DNA fluorescent intercalator displacement, fluorescence; AID 1845; 0.17% of 290,000 active; inhibition, % at 7.9 µM; in the data active = inhibition above about 37%;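 note: 0% = vehicle and 100% = reference compound; higher means more ethidium bromide displaced from hairpin DNA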
An asterisk follows results filed as active; i = inactive; . = no result given.

SMILES | Kir21 block | ANO1 block | SR-BI HDL uptake | SR-BI DiI-HDL act | ANO1 activ | FID counter
COc1ccc(/C=C/c2c(-c3ccc(OC)cc3)oc3ccccc23)cc1 | 1.3 | i | 78* | -78 | i | -6
COCCn1c(-c2ccc(SC)cc2)nc2c1c(=O)[nH]c(=O)n2CC(C)C | -1 | i | 5 | -5 | i | -38
CC(C)CNC(=O)/C=C/C=C/c1ccc2c(c1)OCO2 | . | . | -13 | 13 | i | .
C/C(=C\C(=O)c1ccc(Br)cc1)NNC(=O)c1ccccc1 | -0.33 | i | 86* | -86 | i | .
CCOc1ccc(CCN2C(=S)N([C@@H](CC(C)C)CN3CCCC3CN3C(=S)NC[C@@H]3Cc3ccc(O)cc3)C[C@@H]2Cc2ccc(O)cc2)cc1 (stereo partly specified) | . | . | -27 | 27 | . | .
CCc1ccccc1NC(=O)CN1CCN(C(=O)C2CCN(C(=O)/C=C/c3ccccc3)CC2)CC1 | . | . | 30 | -30 | i | .
CCOC(=O)N1CCC(NC(=O)C2CCCN(Cc3nc(-c4ccc(CC)cc4)oc3C)C2)CC1 (stereo unspecified) | 1.5 | 25* | 27 | -27 | i | 26
Cc1nn(-c2ccccc2)c(C)c1/C=N/NC(=O)c1cc(-c2cccs2)[nH]n1 | 1.1 | i | 80* | -80 | i | -9
COCCNC(=O)CN(Cc1ccccc1)C(=O)CCC(=O)Nc1nccs1 | -0.58 | i | -8 | 8 | i | -5
CCN(CC)C(=O)/C(=C/c1ccc2c(c1)OCO2)NC(=O)c1ccc(Br)cc1 | 0.49 | i | 75* | -75 | i | -23
O=C(O)c1ccccc1NS(=O)(=O)c1cccc(C(F)(F)F)c1 | 0.15 | i | -23 | 23 | i | -19
COc1cccc(-c2nc(NC(C)(C)C)c3ccccc3n2)c1O | -2.9 | i | 84* | -84 | i | -5
O=C1NC(=Nc2ccccc2Cl)S/C1=C\c1cccc([N+](=O)[O-])c1O | 0 | 25* | -13 | 13 | i | -20
CCc1nc2ccccc2c(NC(=O)CN2CC(C)CC(C)C2)c1C (stereo unspecified) | 0.03 | i | -17 | 17 | i | -10
O=C(COC(=O)C1(c2cccc(F)c2)CCCC1)NCc1cccs1 | -5.3* | i | 12 | -12 | i | -12
C=CCOc1ccc(/C=C(\C#N)C(=O)Nc2ccccn2)cc1 | 0.02 | i | -8 | 8 | i | -7
CN1CCN(c2ccc(NC(=O)c3ccc(-c4ccc(Cl)cc4)o3)cc2)CC1 | 0 | i | 14 | -14 | i | 38*
CCOc1ccccc1NC(=O)Cc1coc2cc(C)ccc12 | -5* | i | 47 | -47 | i | -16
CC(NC(=O)Cc1ccc(-c2ccccc2)cc1)c1ccccc1 (stereo unspecified) | 0.72 | i | 19 | -19 | -18* | -19
N#Cc1cccc(NC(=O)COC(=O)c2cc(S(=O)(=O)Nc3ccccc3Cl)ccc2O)c1 | . | . | 8 | -8 | i | .
CC(Nc1ccc(F)cc1)=[N+](C)CCNS(=O)(=O)c1ccc(Cl)cc1 | -3.5 | i | -9 | . | i | 2
COCCOC(=O)C1=C(C)N(Cc2ccccc2)C(=O)NC1c1ccc(OC)cc1 (stereo unspecified) | -1.1 | 100* | -7 | 7 | i | -31
Cc1ccc(CSCCNS(=O)(=O)c2ccc(C)cc2)cc1 | -5.5* | i | -6 | 6 | i | -19
CCC(C)/C(C)=N/NC(=O)CNS(=O)(=O)c1ccc([N+](=O)[O-])cc1 (stereo unspecified) | -0.09 | i | -3 | 3 | i | 3
CCN(CC)S(=O)(=O)c1cccc(NC(=O)c2ccc(C#N)cc2)c1 | -0.19 | i | 77* | -77 | i | -16
SMILES | Kir21 block | ANO1 block | SR-BI HDL uptake | SR-BI DiI-HDL act | ANO1 activ | FID counter
COc1ccc(OC)c(/C=C/C(=O)Nc2cccc(S(=O)(=O)NC3=NCCCCC3)c2)c1 | . | . | 65 | -65 | i | .
COc1ccc(Cl)cc1NC(=S)NCCSc1ccc(C)cc1 | -0.04 | 100* | 15 | -15 | i | -7
COc1ccc(Cn2cccc(NC(=O)Nc3ccc(F)cc3)c2=O)cc1 | -0.81 | i | -7 | 7 | i | -1
COc1cc(N(Cc2ccccc2)Cc2ccccc2)c2ncn(C(C)C)c2c1 | . | . | 5 | -5 | i | .
CCC(=O)Nc1ccc(C(=O)CSc2nnc(-c3ccc(NS(C)(=O)=O)cc3)n2C)cc1OC | 2 | i | 2 | -2 | i | -19
CCOc1cc(CNCCc2ccc(S(N)(=O)=O)cc2)cc(Cl)c1OCc1ccccc1 | -3.7 | 25* | 1 | -1 | i | 25
O=C(Nc1ccc(N2CCN(C(=O)c3cccs3)CC2)c(Cl)c1)c1ccco1 | 1.6 | i | 51 | -51 | i | -25
CCOc1ccc(NS(=O)(=O)c2ccc(C(=O)NCC(c3ccco3)N3CCCC3)cc2)cc1 (stereo unspecified) | . | . | -9 | 9 | i | .
Nc1ccc(C(=O)Nc2cccc3ncccc23)cc1 | 0.96 | i | 8 | -8 | i | 2
CC(C)(C)C(=O)Nc1ccc(C(=O)N/N=C/c2ccccc2OC(=O)c2ccc(Cl)cc2)cc1 | -0.07 | i | 97* | -97 | i | -8
c1ccc(CN2CCOCCOCCOCCOCC2)cc1 | 0.05 | i | -17 | 17 | i | 1
CCCCC(CC)C(=O)Nc1ccc(S(=O)(=O)Nc2nccs2)cc1 (stereo unspecified) | 0.02 | i | -7 | 7 | i | -19
O=C(Nc1nc(-c2ccco2)c(-c2ccco2)s1)C1CC(=O)N(c2ccc3c(c2)OCCO3)C1 (stereo unspecified) | 1.5 | i | 17 | -17 | -6.2* | -13
FC(F)Oc1ccc(/C=N/c2c(-c3ccc(OC(F)F)cc3)nc3n2CCS3)cc1 | -0.18 | i | 74* | -74 | . | -2
O=C(COCc1cc(-c2ccc3c(c2)OCO3)on1)N1CCN(c2cccc(C(F)(F)F)c2)CC1 | -0.06 | 25* | -8 | 8 | i | -26
Cc1ccc(C)c(OCCC(=O)NCCc2ccc(Cl)cc2)c1 | -0.52 | i | -8 | 8 | i | -39
C[C@H]1CN([C@@H](C)CO)C(=O)Cc2cc(NC(=O)CCC(F)(F)F)ccc2O[C@H]1CN(C)CC1CC1 | . | . | -17 | 17 | i | .
COc1ccc(NC(=O)NCc2cccn2C)c(OC)c1 | 0.08 | i | 85* | -85 | i | -1
Cc1cc(C)nc(N/N=C/C2=C(N3CCOCC3)C(=C/c3ccccc3)/CC2)n1 | 1.5 | i | 90* | -90 | i | -27
O=S(=O)(/C(=C/c1ccc(C(F)(F)F)cc1)c1nc2ccccc2[nH]1)c1ccccc1 | -7.6* | i | -30 | 30 | i | -4
COc1cc(C)c(NC(=O)c2cccc(S(=O)(=O)N3CCCC3)c2)cc1OC | . | . | 86* | -86 | i | .
COc1ccc(-c2cc(C(=O)Nc3c(C)n(C)n(-c4ccccc4)c3=O)c3ccccc3n2)cc1OC | -0.48 | i | 92* | -92 | i | -41
Cc1cc(C)c(C)c(S(=O)(=O)N2CCC(C(=O)OCC(=O)NC3CCS(=O)(=O)C3)CC2)c1C (stereo unspecified) | . | . | 41 | -41 | i | .

Compound activity: PubChem, several laboratories
